According to ChEMBL document CHEMBL1157623, “Benzyl 1,2,3,5,11,11a-hexahydro-3,3-dimethyl-1-oxo-6H-imidazo[3',4':1,2]pyridin[3,4-b]indole-2-substituted acetates: One-pot-preparation, anti-tumor activity, docking toward DNA and 3D QSAR analysis” (Bioorg Med Chem, 2010):

How the values were obtained:
[1] = tested on: MCF7; assay: Antiproliferative activity against human MCF7 cells after 3 days by sulforhodamine B assay; assay type: functional, cell-based; conditions: MCF7, 72 h
Outline: (§1)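 Freshly trypsinized cells seeded at 5000 per well; compounds added from DMSO-diluted stock at 60, 6, 0.6, 0.06 and 0.006 µM. After 3 days, attached cells were fixed with cold 10% trichloroacetic acid, stained with 0.4% sulforhodamine B, the bound dye solubilized, and absorbance read at 562 nm. IC50 is the concentration reducing cell growth by 50%, averaged from at least three independent determinations.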

[2] = Lipophilicity, log K at 10 uM after 40 mins by HPLC analysis; assay type: physicochemical
Outline: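 Sample at 10^-5 M analysed by reversed-phase C18 HPLC, eluted with CH3OH/H2O 0.7/0.3 at 1 mL/min for 40 min, UV detection at 254.8 nm. Retention time tR recorded; acetone peak taken as t0 (1.591 min). Log K = Log[(tR − t0)/t0].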

[3] = tested on: PC-3; assay: Antiproliferative activity against human PC3 cells after 3 days by sulforhodamine B assay; assay type: functional, cell-based; conditions: PC-3, 72 h; outline: as §1
[4] = tested on: A549; assay: Antiproliferative activity against human A549 cells after 3 days by sulforhodamine B assay; assay type: functional, cell-based; conditions: A549, 72 h; outline: as §1
[5] = Antiproliferative activity against human KBVIN cells after 3 days by sulforhodamine B assay; assay type: functional, cell-based; conditions: 72 h; outline: as §1
[6] = tested on: CCRF S-180; assay: Antitumor activity against mouse S180 cells xenografted in ICR mouse assessed as tumor weight at 1 mg/kg, ip administered 24 hrs after tumor implantation daily for 7 consecutive days measured after 24 hrs of last dose (Rvb=1.602 +/- 0.391 g); assay type: functional; conditions: route intraperitoneal
[7] = tested on: KB; assay: Antiproliferative activity against human KB cells after 3 days by sulforhodamine B assay; assay type: functional, cell-based; conditions: 72 h; outline: as §1
[8] = tested on: Mus musculus; assay: Toxicity in ICR mouse xenografted with mouse S180 cells assessed as spleen weight at 1 mg/kg, ip administered 24 hrs after tumor implantation daily for 7 consecutive days measured after 24 hrs of last dose (Rvb=0.22 +/- 0.04 g); assay type: organism-based, CCRF S-180; parameters: dose 1 mg/kg, route intraperitoneal; conditions: in vivo
[9] = tested on: Mus musculus; assay: Toxicity in ICR mouse xenografted with mouse S180 cells assessed as body weight at 1 mg/kg, ip administered 24 hrs after tumor implantation daily for 7 consecutive days measured after 24 hrs of last dose (Rvb=33.3 +/- 2.32 g); assay type: organism-based, CCRF S-180; parameters: dose 1 mg/kg, route intraperitoneal; conditions: in vivo
[10] = tested on: Mus musculus; assay: Toxicity in ICR mouse xenografted with mouse S180 cells assessed as heart weight at 1 mg/kg, ip administered 24 hrs after tumor implantation daily for 7 consecutive days measured after 24 hrs of last dose (Rvb=0.17 +/- 0.01 g); assay type: organism-based, CCRF S-180; parameters: dose 1 mg/kg, route intraperitoneal; conditions: in vivo
[11] = tested on: Mus musculus; assay: Toxicity in ICR mouse xenografted with mouse S180 cells assessed as brain weight at 1 mg/kg, ip administered 24 hrs after tumor implantation daily for 7 consecutive days measured after 24 hrs of last dose (Rvb=0.31 +/- 0.01 g); assay type: organism-based, CCRF S-180; parameters: dose 1 mg/kg, route intraperitoneal; conditions: in vivo
[12] = tested on: Mus musculus; assay: Toxicity in ICR mouse xenografted with mouse S180 cells assessed as liver weight at 1 mg/kg, ip administered 24 hrs after tumor implantation daily for 7 consecutive days measured after 24 hrs of last dose (Rvb=2.36 +/- 0.20 g); assay type: organism-based, CCRF S-180; parameters: dose 1 mg/kg, route intraperitoneal; conditions: in vivo
[13] = tested on: Mus musculus; assay: Toxicity in ICR mouse xenografted with mouse S180 cells assessed as femur weight at 1 mg/kg, ip administered 24 hrs after tumor implantation daily for 7 consecutive days measured after 24 hrs of last dose (Rvb=0.056 +/- 0.006 g); assay type: organism-based, CCRF S-180; parameters: dose 1 mg/kg, route intraperitoneal; conditions: in vivo
[14] = tested on: Mus musculus; assay: Toxicity in ICR mouse xenografted with mouse S180 cells assessed as kidney weight at 1 mg/kg, ip administered 24 hrs after tumor implantation daily for 7 consecutive days measured after 24 hrs of last dose (Rvb=0.23 +/- 0.02 g); assay type: organism-based, CCRF S-180; parameters: dose 1 mg/kg, route intraperitoneal; conditions: in vivo
[15] = tested on: Mus musculus; assay: Toxicity in ICR mouse assessed as mortality up to 500 mg/kg, ip measured after 7 days post dose; assay type: organism-based; parameters: dose 500 mg/kg, route intraperitoneal; conditions: in vivo, 168 h
Outline: (§2)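 ICR mice, 10–12 weeks old, of both sexes (six males and six females, 12 per group), housed at 21 °C and fasted overnight with water available. They received a single ip injection of 10, 100 or 500 mg/kg in 0.2 mL 0.9% saline. Mice were watched continuously for 7 days for neurotoxic behaviour or death, then killed on day 7 and checked macroscopically (heart, liver, kidneys). LD50 was estimated graphically.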

[16] = tested on: Mus musculus; assay: Toxicity in ICR mouse assessed as change in kidney weight at 10 to 500 mg/kg, ip measured on day 7 post dose by necroscopy; assay type: organism-based; parameters: dose 10-500 mg/kg, route intraperitoneal; conditions: in vivo
[17] = tested on: Mus musculus; assay: Toxicity in ICR mouse assessed as change in liver weight at 10 to 500 mg/kg, ip measured on day 7 post dose by necroscopy; assay type: organism-based; parameters: dose 10-500 mg/kg, route intraperitoneal; conditions: in vivo
[18] = tested on: CCRF S-180; assay: Antitumor activity against mouse S180 cells xenografted in ICR mouse assessed as tumor weight at 0.1 mg/kg, ip administered 24 hrs after tumor implantation daily for 7 consecutive days measured after 24 hrs of last dose (Rvb=1.602 +/- 0.391 g); assay type: functional; conditions: route intraperitoneal
[19] = Toxicity in ip dosed ICR mouse measured after 7 days post dose; assay type: organism-based; conditions: in vivo; outline: as §2
[20] = tested on: CCRF S-180; assay: Antitumor activity against mouse S180 cells xenografted in ICR mouse assessed as tumor weight at 0.01 mg/kg, ip administered 24 hrs after tumor implantation daily for 7 consecutive days measured after 24 hrs of last dose (Rvb=1.602 +/- 0.391 g); assay type: functional; conditions: route intraperitoneal
[21] = tested on: CCRF S-180; assay: Antitumor activity against mouse S180 cells xenografted in ip dosed ICR mouse assessed as decrease in tumor weight administered 24 hrs after tumor implantation daily for 7 consecutive days measured after 24 hrs of last dose; assay type: functional, organism-based
[22] = tested on: Mus musculus; assay: Toxicity in ICR mouse assessed as change in heart weight at 10 to 500 mg/kg, ip measured on day 7 post dose by necroscopy; assay type: organism-based; parameters: dose 10-500 mg/kg, route intraperitoneal; conditions: in vivo
[23] = tested on: Mus musculus; assay: Neurotoxicity in ICR mouse assessed as occurrence of neurotoxic behavior at 10 to 500 mg/kg, ip measured up to 7 days post dose; assay type: toxicity, organism-based; parameters: dose 10-500 mg/kg, route intraperitoneal; conditions: in vivo, 168 h
Outline: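 Healthy ICR mice, 10–12 weeks old, 12 per group (six male, six female), fasted overnight with water available. Single ip injection of 10, 100 or 500 mg/kg in 0.2 mL 0.9% saline. Monitored continuously up to 7 days for abnormal behavior (tremor, twitch, jumping, tetanus, supination) or death. Sacrificed on day 7; heart, liver and kidneys checked macroscopically.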

| Compound | IC50 [1] | log K [2] | IC50 [3] | IC50 [4] | IC50 [5] | Activity [6] | IC50 [7] | further results |
| --- | --- | --- | --- | --- | --- | --- | --- | --- |
| CC1(C)N2Cc3[nH]c4ccccc4c3C[C@H]2C(=O)N1[C@@H](CCC(=O)OCc1ccccc1)C(=O)OCc1ccccc1 | 37 µM | 1.05 | 35.4 µM | 33.6 µM | 37.9 µM | 1.578 g | 40 µM | – |
| CC(C)C[C@@H](C(=O)OCc1ccccc1)N1C(=O)[C@@H]2Cc3c([nH]c4ccccc34)CN2C1(C)C | 14.7 µM | 0.92 | 7.06 µM | 30.6 µM | 32.5 µM | 2.05 g | 41.1 µM | – |
| CC1(C)N2Cc3[nH]c4ccccc4c3C[C@H]2C(=O)N1[C@@H](CC(N)=O)C(=O)OCc1ccccc1 | 20.2 µM | 0.16 | 17 µM | 39.6 µM | 50.1 µM | 1.604 g | 43.5 µM | – |
| CC(C)[C@@H](C(=O)OCc1ccccc1)N1C(=O)[C@@H]2Cc3c([nH]c4ccccc34)CN2C1(C)C | 33.7 µM | 0.73 | 8.47 µM | 44.9 µM | 52.2 µM | 2.003 g | 52 µM | – |
| C[C@@H](C(=O)OCc1ccccc1)N1C(=O)[C@@H]2Cc3c([nH]c4ccccc34)CN2C1(C)C | 57 µM | 0.44 | 48 µM | 59.1 µM | 55.7 µM | 1.418 g | 60.3 µM | – |
| CC1(C)N2Cc3[nH]c4ccccc4c3C[C@H]2C(=O)N1[C@@H](COCc1ccccc1)C(=O)OCc1ccccc1 | 19.8 µM | 1.02 | 13.9 µM | 23.3 µM | 42.3 µM | 1.793 g | 38.2 µM | – |
| CC1(C)N2Cc3[nH]c4ccccc4c3C[C@H]2C(=O)N1[C@@H](CCC(N)=O)C(=O)OCc1ccccc1 | 20.4 µM | 0.25 | 10 µM | 38.4 µM | 40 µM | 1.696 g | 42.1 µM | – |
| COc1cccc2c1C(=O)c1c(O)c3c(c(O)c1C2=O)C[C@@](O)(C(=O)CO)C[C@@H]3O[C@H]1C[C@H](N)[C@H](O)[C@H](C)O1 [DOXORUBICIN] | – | – | – | – | – | 0.817 g | – | Activity [8]: 0.11 g; Activity [9]: 27.28 g; Activity [10]: 0.15 g; Activity [11]: 0.32 g; Activity [12]: 2 g; Activity [13]: 0.046 g; Activity [14]: 0.19 g |
| CC1(C)N2Cc3[nH]c4ccccc4c3C[C@H]2C(=O)N1[C@@H](CC(=O)OCc1ccccc1)C(=O)OCc1ccccc1 | 7.01 µM | 0.96 | 0.04 µM | 0.15 µM | 38.6 µM | 0.746 g | 36.3 µM | Activity [15]: Non-toxic; Activity [8]: 0.24 g; Activity [16]: Non-toxic; Activity [9]: 33.37 g; Activity [17]: Non-toxic; Activity [18]: 1.013 g; LD50 at 168 h [19]: > 500 mg/kg; Activity [20]: 1.305 g; Activity [10]: 0.17 g; Activity [11]: 0.31 g; Activity [12]: 2.26 g; Activity [13]: 0.057 g; Activity [14]: 0.23 g; Activity [21]: Dose-dependent effect; Activity [22]: Non-toxic; Activity [23]: Non-toxic |
| CC1(C)N2Cc3[nH]c4ccccc4c3C[C@H]2C(=O)N1[C@@H](Cc1ccccc1)C(=O)OCc1ccccc1 | 43 µM | 1.05 | 40.6 µM | 35.3 µM | 41.1 µM | 1.6 g | 46.4 µM | – |
| CCC(C)[C@@H](C(=O)OCc1ccccc1)N1C(=O)[C@@H]2Cc3c([nH]c4ccccc34)CN2C1(C)C (stereo partly specified) | 21.1 µM | 0.8 | 10.3 µM | 43.6 µM | 50.9 µM | 2.846 g | 50.1 µM | – |
| CC1(C)N2Cc3[nH]c4ccccc4c3C[C@H]2C(=O)N1[C@@H](Cc1ccc(O)cc1)C(=O)OCc1ccccc1 | 4.44 µM | 0.49 | 0.69 µM | 0.12 µM | 8.35 µM | 1.046 g | 18 µM | Activity [15]: Non-toxic; Activity [8]: 0.23 g; Activity [16]: Non-toxic; Activity [9]: 35.85 g; Activity [17]: Non-toxic; LD50 at 168 h [19]: > 500 mg/kg; Activity [10]: 0.16 g; Activity [11]: 0.32 g; Activity [12]: 2.35 g; Activity [13]: 0.056 g; Activity [14]: 0.23 g; Activity [22]: Non-toxic; Activity [23]: Non-toxic |
| CC1(C)N2Cc3[nH]c4ccccc4c3C[C@H]2C(=O)N1[C@@H](CCCCNC(=O)OCc1ccccc1)C(=O)OCc1ccccc1 | 4.61 µM | 0.87 | 4.24 µM | 8.34 µM | 30.6 µM | 1.613 g | 32.9 µM | – |
| CC1(C)N(CC(=O)OCc2ccccc2)C(=O)[C@@H]2Cc3c([nH]c4ccccc34)CN21 | 10.4 µM | 0.32 | 9.98 µM | 7.92 µM | 12.2 µM | 0.916 g | 22.5 µM | Activity [15]: Non-toxic; Activity [8]: 0.24 g; Activity [16]: Non-toxic; Activity [9]: 33.75 g; Activity [17]: Non-toxic; LD50 at 168 h [19]: > 500 mg/kg; Activity [10]: 0.16 g; Activity [11]: 0.3 g; Activity [12]: 2.25 g; Activity [13]: 0.055 g; Activity [14]: 0.22 g; Activity [22]: Non-toxic; Activity [23]: Non-toxic |
